Laboratory results taken from ChEMBL document CHEMBL4376872, “Scaffold Hopping of Natural Product Evodiamine: Discovery of a Novel Antitumor Scaffold with Excellent Potency against Colon Cancer” (J Med Chem, 2020).
Activity calls are given as the source filed them. The rule behind the calls is not given here.

Assays:
[1] = molecular target: CDK4/Cyclin D3 (Homo sapiens) (UniProt P11802+P30281); experiment: Inhibition of CDK4/Cyclin D3 (unknown origin) using Rb as substrate at 5 uM incubated for 40 mins in presence of 10 uM ATP by kinase-Glo luminescence assay relative to control; assay type: protein-complex assay
[2] = Antiproliferative activity against human MV-3 cells assessed as reduction in cell viability incubated for 72 hrs by CCK8 assay; assay type: functional, cell-based; settings: MV-3, 72 h
[3] = molecular target: Histone deacetylase 3/Nuclear receptor corepressor 2 (HDAC3/NCoR2) (Homo sapiens) (UniProt O15379+Q9Y618); experiment: Inhibition of C-terminal His-tagged recombinant human HDAC3 (1 to 428 residues)/N-terminal GST-tagged recombinat human NCoR2 (395 to 489 residues) co-expressed in baculovirus infected Sf9 cells using histone peptide 3 as substrate at 5 uM incubated for 30 mins by fluorescence analysis
[4] = molecular target: PI3-kinase p110-alpha/p85-alpha (Homo sapiens) (UniProt P27986+P42336); experiment: Inhibition of PI3K p110alpha/p85alpha (unknown origin) using PI3K lipid as substrate at 5 uM incubated for 40 mins in presence of 2.5 uM ATP by kinase-Glo luminescence assay relative to control; assay type: protein-complex assay
[5] = molecular target: Protein mono-ADP-ribosyltransferase PARP15 (Homo sapiens) (UniProt Q460N3); experiment: Inhibition of PARP15 (unknown origin) using biotin-NAD+, NAD+ and sIDNA as substrate at 5 uM incubated for 1 hr by ELISA relative to control
Protein mono-ADP-ribosyltransferase PARP15 (Homo sapiens), sequence (Q460N3 whole entry): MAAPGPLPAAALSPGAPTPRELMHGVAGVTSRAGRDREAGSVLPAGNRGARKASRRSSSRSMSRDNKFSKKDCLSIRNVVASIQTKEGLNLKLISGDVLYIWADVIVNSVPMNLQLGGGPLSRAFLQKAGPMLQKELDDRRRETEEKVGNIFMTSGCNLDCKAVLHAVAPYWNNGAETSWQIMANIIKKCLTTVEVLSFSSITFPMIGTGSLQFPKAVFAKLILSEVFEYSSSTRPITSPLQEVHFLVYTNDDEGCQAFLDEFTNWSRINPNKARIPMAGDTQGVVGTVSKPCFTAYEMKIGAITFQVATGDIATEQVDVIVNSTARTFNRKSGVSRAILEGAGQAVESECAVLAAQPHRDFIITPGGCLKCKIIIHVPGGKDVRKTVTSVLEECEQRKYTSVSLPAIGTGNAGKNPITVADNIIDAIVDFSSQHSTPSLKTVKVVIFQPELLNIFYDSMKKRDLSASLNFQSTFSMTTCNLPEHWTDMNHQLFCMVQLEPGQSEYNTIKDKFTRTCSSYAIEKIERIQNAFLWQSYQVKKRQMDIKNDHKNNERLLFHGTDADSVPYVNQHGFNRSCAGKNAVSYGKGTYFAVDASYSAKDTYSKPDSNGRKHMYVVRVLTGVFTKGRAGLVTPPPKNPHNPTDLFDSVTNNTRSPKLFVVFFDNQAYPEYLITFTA

[6] = molecular target: Histone-lysine N-methyltransferase EZH2 (Homo sapiens) (UniProt Q15910); experiment: Inhibition of EZH2 (unknown origin) using plate-coated histone as substrate at 5 uM incubated for 90 mins in presence of 5 uM SAM by AlphaScreen assay relative to control
Histone-lysine N-methyltransferase EZH2 (Homo sapiens), sequence (Q15910 whole entry, looked up): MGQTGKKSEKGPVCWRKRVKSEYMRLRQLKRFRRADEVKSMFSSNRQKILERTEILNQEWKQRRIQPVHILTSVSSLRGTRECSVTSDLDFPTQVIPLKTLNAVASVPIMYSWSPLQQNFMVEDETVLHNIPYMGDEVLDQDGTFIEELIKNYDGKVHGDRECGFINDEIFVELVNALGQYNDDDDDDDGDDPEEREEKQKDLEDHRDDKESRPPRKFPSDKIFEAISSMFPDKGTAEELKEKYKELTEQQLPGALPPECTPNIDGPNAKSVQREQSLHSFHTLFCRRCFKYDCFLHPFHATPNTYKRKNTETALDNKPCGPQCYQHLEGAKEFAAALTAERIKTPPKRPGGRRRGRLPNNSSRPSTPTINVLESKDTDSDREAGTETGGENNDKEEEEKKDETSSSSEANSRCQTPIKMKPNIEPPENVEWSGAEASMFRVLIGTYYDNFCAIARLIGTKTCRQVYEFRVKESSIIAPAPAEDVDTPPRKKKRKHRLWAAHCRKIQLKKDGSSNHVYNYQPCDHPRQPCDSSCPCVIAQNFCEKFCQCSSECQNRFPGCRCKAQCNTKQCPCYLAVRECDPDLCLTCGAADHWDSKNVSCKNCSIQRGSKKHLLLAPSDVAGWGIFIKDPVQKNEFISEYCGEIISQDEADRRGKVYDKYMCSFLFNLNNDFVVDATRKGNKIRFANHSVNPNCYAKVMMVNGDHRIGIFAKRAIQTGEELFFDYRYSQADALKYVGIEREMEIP

[7] = system: HCT-116; experiment: Antitumor activity against human HCT116 cells xenografted in mouse assessed as reduction in tumor growth at 4 mg/kg, ip bid for 21 days administration starting from 10 days after tumor cell implantation measured every 2 or 4 days till the end of the treatment period relative to control; assay type: functional; settings: HCT-116, ip, read-out: TGI
How it was run: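 HCT116 xenografts in nude mice; intraperitoneal dosing on 21 consecutive days; tumour growth inhibition (TGI) versus untreated control, with body weight recorded. n = 6 mice per group; mean ± SEM; significance by Student's t test versus control.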

[8] = system: HCT-116; experiment: Cell cycle arrest in human HCT116 cells assessed as accumulation in G2 phase at 4 nM incubated for 24 hrs by propidium iodide staining based flow cytometry (reference value: 12.52 %); assay type: functional
[9] = molecular target: Poly [ADP-ribose] polymerase tankyrase-2 (Homo sapiens) (UniProt Q9H2K2); experiment: Inhibition of TNKS2 (unknown origin) using biotin-NAD+, NAD+ and sIDNA as substrate at 5 uM incubated for 1 hr by ELISA relative to control
Poly [ADP-ribose] polymerase tankyrase-2 (Homo sapiens), sequence (Q9H2K2 whole entry): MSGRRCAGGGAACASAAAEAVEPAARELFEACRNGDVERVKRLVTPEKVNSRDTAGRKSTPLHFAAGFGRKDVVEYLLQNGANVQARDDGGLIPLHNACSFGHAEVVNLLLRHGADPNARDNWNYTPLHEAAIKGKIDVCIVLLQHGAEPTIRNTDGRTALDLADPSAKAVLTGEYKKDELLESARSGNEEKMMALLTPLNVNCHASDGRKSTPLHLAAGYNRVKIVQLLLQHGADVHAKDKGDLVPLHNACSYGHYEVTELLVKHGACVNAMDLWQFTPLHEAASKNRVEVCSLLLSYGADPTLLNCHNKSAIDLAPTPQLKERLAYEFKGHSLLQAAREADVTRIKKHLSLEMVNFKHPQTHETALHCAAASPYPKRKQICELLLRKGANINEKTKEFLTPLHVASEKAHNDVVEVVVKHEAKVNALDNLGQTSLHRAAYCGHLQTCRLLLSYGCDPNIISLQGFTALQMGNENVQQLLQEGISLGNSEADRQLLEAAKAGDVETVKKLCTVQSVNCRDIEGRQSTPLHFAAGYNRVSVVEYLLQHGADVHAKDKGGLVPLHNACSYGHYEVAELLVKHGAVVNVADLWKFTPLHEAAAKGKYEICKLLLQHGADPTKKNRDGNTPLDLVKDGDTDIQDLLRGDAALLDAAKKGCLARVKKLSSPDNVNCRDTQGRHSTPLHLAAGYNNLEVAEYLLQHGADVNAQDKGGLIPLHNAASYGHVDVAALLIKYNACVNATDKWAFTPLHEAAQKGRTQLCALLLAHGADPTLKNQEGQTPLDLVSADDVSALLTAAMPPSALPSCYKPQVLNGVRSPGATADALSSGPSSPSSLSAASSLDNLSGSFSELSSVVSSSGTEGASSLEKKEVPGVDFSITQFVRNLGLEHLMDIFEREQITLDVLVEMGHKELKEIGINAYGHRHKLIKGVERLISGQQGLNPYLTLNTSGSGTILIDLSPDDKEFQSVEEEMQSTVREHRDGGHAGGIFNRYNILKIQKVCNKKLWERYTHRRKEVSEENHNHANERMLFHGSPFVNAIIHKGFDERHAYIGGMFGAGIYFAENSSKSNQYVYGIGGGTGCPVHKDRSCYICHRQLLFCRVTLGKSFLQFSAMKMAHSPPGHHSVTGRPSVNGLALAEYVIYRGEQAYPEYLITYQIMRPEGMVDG

[10] = system: HCT-116; experiment: Cell cycle arrest in human HCT116 cells assessed as accumulation in G1 phase at 4 nM incubated for 24 hrs by propidium iodide staining based flow cytometry (reference value: 45.18 %); assay type: functional
[11] = molecular target: Serine/threonine-protein kinase PLK1 (Homo sapiens) (UniProt P53350); experiment: Inhibition of PLK1 (unknown origin) using PLK1 peptide as substrate at 5 uM incubated for 40 mins in presence of 10 uM ATP by kiase-Glo luminescence assay relative to control
Serine/threonine-protein kinase PLK1 (Homo sapiens), sequence (P53350 whole entry): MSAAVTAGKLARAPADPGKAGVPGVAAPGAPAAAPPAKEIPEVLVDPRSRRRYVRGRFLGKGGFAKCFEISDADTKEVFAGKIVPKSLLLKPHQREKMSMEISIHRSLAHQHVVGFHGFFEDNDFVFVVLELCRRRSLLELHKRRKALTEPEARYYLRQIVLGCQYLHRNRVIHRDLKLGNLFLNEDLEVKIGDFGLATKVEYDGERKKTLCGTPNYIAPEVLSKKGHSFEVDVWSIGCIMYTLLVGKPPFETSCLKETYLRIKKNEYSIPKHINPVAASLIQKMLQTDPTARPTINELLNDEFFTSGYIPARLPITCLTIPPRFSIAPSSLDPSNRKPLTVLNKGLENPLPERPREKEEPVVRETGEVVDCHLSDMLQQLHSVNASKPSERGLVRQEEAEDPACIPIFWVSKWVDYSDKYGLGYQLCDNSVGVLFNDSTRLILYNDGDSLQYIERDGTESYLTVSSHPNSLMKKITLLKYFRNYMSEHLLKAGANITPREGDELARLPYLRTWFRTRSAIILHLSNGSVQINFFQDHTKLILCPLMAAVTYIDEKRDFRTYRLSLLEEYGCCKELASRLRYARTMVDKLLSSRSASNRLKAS

[12] = system: PC-3; experiment: Antiproliferative activity against human PC3 cells assessed as reduction in cell viability incubated for 72 hrs by CCK8 assay; assay type: functional, cell-based; settings: PC-3, 72 h
[13] = molecular target: CDK9/cyclin T1 (Homo sapiens) (UniProt O60563+P50750); experiment: Inhibition of CDK9/Cyclin T1 (unknown origin) using PDKtide as substrate at 5 uM incubated for 40 mins in presence of 10 uM ATP by kinase-Glo luminescence assay relative to control; assay type: protein-complex assay
[14] = molecular target: Poly [ADP-ribose] polymerase 2 (Homo sapiens) (UniProt Q9UGN5); experiment: Inhibition of PARP2 (unknown origin) using biotin-NAD+, NAD+ and sIDNA as substrate at 5 uM incubated for 1 hr by ELISA relative to control
Poly [ADP-ribose] polymerase 2 (Homo sapiens), sequence (Q9UGN5 whole entry): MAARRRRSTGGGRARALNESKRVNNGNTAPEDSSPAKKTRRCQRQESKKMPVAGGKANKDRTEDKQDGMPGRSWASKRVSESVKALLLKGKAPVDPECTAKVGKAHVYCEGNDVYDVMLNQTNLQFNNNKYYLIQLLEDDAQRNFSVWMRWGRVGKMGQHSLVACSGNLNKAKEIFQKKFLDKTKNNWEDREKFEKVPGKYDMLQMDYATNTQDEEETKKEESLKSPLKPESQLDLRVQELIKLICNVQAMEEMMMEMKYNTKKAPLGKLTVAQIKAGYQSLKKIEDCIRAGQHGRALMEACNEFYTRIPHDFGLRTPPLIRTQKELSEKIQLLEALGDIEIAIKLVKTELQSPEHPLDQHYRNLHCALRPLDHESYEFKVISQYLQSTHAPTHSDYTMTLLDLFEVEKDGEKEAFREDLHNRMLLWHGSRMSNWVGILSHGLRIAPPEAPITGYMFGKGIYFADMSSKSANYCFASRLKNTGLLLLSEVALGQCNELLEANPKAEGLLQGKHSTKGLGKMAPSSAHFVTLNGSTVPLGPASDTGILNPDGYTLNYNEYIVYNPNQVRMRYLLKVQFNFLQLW

[15] = molecular target: T1, DNA topoisomerase 1 (Escherichia coli (strain K12)) (UniProt P06612); experiment: Inhibition of Escherichia coli Top1 assessed as decrease in relaxation of supercoiled pBR322 plasmid DNA at 100 uM using supercoiled pBR322 plasmid DNA as substrate incubated for 15 mins by agarose gel electrophoresis analysis
T1 sequence (whole entry): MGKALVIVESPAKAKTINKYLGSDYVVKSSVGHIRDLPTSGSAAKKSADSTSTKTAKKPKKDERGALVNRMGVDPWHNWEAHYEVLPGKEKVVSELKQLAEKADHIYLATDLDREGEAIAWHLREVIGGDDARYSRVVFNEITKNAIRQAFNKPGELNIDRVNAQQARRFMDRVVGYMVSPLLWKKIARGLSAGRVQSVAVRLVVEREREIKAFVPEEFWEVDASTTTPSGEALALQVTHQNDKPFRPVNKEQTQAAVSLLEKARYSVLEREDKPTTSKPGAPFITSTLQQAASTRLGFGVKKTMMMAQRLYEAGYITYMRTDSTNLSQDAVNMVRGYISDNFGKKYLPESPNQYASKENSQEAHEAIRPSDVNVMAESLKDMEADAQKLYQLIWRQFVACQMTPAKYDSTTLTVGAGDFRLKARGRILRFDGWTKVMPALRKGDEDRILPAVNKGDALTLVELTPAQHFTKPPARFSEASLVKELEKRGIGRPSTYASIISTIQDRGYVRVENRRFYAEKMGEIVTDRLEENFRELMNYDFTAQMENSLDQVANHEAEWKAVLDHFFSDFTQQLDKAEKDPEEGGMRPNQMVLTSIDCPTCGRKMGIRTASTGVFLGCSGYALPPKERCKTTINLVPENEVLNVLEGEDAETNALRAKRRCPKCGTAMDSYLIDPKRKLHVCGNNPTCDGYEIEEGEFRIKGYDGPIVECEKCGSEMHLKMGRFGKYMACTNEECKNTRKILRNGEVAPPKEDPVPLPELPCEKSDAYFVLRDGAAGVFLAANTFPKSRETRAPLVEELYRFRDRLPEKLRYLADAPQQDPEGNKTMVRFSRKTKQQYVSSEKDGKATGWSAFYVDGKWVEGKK

[16] = system: HCT-116; experiment: Cell cycle arrest in human HCT116 cells assessed as accumulation in S phase at 36 nM incubated for 24 hrs by propidium iodide staining based flow cytometry (reference value: 42.31 %); assay type: functional
[17] = system: HCT-116; experiment: Induction of apoptosis in human HCT116 cells at 1 uM incubated for 24 hrs by annexin V-FITC and propidium iodide staining based flow cytometry (reference value: 0.86 %); assay type: functional
[18] = molecular target: NAD-dependent protein deacetylase sirtuin-1 (Homo sapiens) (UniProt Q96EB6); experiment: Inhibition of N-terminal His tagged recombinant human SIRT1 (193 to end residues) expressed in baculovirus infected Sf9 cells using HDAC substrate 1 as substrate at 5 uM incubated for 30 mins by fluorescence based analysis relative to control
NAD-dependent protein deacetylase sirtuin-1 (Homo sapiens), sequence (Q96EB6 whole entry): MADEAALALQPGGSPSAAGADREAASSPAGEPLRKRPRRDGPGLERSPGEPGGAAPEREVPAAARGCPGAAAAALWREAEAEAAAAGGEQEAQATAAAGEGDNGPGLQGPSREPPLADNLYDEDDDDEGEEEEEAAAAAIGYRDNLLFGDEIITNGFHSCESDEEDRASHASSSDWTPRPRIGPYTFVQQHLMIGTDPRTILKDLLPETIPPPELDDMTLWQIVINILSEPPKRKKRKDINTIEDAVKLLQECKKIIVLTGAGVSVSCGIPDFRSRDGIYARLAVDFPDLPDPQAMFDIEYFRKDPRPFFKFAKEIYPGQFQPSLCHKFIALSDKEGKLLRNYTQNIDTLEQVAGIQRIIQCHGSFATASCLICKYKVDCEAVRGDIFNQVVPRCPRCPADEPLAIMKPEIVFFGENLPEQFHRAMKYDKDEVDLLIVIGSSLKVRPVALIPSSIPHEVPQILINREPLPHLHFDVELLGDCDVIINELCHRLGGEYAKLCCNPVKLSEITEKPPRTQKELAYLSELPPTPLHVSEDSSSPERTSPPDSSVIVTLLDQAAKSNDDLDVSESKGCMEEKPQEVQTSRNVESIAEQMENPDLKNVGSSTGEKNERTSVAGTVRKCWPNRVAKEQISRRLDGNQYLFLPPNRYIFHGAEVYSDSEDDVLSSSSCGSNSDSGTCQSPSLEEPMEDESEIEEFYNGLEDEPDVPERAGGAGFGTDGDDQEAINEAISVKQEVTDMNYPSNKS

[19] = organism: Homo sapiens; experiment: Inhibition of PDE4A1A (unknown origin) using FAM-cAMP as substrate at 5 uM incubated for 1 hr by fluorescence polarization assay relative to control

## COc1ccc2c(c1)cc1n2CCN2C(=O)c3cc(F)ccc3N(C)C12 (centres undefined)
[1]
  inhibition: < 20%
[2]
  IC50: 0.4 µM
[3]
  inhibition: < 20%
[4]
  inhibition: < 20%
[5]
  inhibition: < 20%
[6]
  inhibition: < 20%
[7]
  inhibition in vivo at 4 mg/kg: 37%
[8]
  Activity: 17.73%
[9]
  inhibition: < 20%
[10]
  Activity: 43.01%
[11]
  inhibition: < 20%
[12]
  IC50: 0.3 µM
[13]
  inhibition: < 20%
[14]
  inhibition: < 20%
[15]
  inhibition: Active
[16]
  Activity: 14.85%
[17]
  Activity: 52%
[18]
  inhibition: < 20%
[19]
  inhibition: < 20%
